Reference: ChEMBL document CHEMBL3352401, “Synthesis and antiviral activity of new phenylimidazopyridines and N-benzylidenequinolinamines derived by molecular simplification of phenylimidazo[4,5-g]quinolines” (Eur J Med Chem, 2014)

Key:
[1] = test system: Human immunodeficiency virus 1; assay: Antiviral activity against HIV-13B infected in MT4 cells assessed as protection from virus-induced cytopathogenicity after 4 days by MTT method; format: functional, organism-based; conditions: Human immunodeficiency virus 1, 3B, MT4, 96 h
In short: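 HIV-1 IIIB, taken from persistently infected H9/IIIB supernatant. MT-4 cells (1×10⁴/well) in RPMI with serial compound dilutions, infected with 100 CCID50 (m.o.i. 0.01). Viability by MTT after 4 days at 37 °C. EC50 = 50% protection from cytopathogenicity, by linear regression against untreated controls. Compounds kept as 100 mM DMSO stocks, diluted in medium.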

[2] = Antiviral activity against Human respiratory syncytial virus A2 ATCC VR-1540 infected in Vero 76 cells after 5 days by plaque reduction assays; format: functional, cell-based; conditions: ATCC VR-1540, Vero 76, 120 h
[3] = test system: Yellow fever virus; assay: Antiviral activity against Yellow fever virus 17D Stamaril Pasteur J07B01 infected in BHK21 cells assessed as protection from virus-induced cytopathogenicity after 3 to 4 days by MTT method; format: functional, cell-based; conditions: Stamaril Pasteur J07B01, BHK-21
In short: (§1)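 Confluent monolayers grown overnight (BHK-21 at 5×10⁴ cells/well for YFV and Reo-1; MDBK at 3×10⁴ cells/well for BVDV). Infection at m.o.i. 0.01 for 2 h in maintenance MEM-Earle with 0.5% inactivated FBS, then serial compound dilutions added. Viability read by MTT after 3–4 days at 37 °C. EC50 taken from linear regression against untreated controls.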

[4] = Cytotoxicity against mock-infected hamster BHK21 cells assessed as reduction in proliferation after 72 hrs by MTT method; format: cell-based, Mesocricetus auratus, BHK-21
In short: (§2)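 MDBK and BHK cells seeded at 6 × 10⁵ and 1 × 10⁶ cells/mL respectively. Medium was MEM-Earle with L-glutamine, 1 mM pyruvate and kanamycin, plus 10% horse serum (MDBK) or 10% FBS (BHK). Cells exposed to serial compound dilutions at 37 °C, 5% CO₂; MTT viability read at 72 h. CC50 by linear regression versus untreated controls.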

[5] = Antiviral activity against Simian virus 12 3651 (ATCC VR- 214) infected in BHK21 cells assessed as protection from virus-induced cytopathogenicity after 3 to 4 days by MTT method; format: functional, cell-based; conditions: BHK-21; in short: as §1
[6] = Cytotoxicity against mock-infected human MT4 cells assessed as reduction in proliferation after 96 hrs by MTT method; format: cell-based
In short: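 Exponentially growing MT-4 cells seeded at 1 × 10⁵ cells/mL in RPMI-1640 with 10% FBS, penicillin and streptomycin. Held 96 h at 37 °C, 5% CO₂ with or without serial compound dilutions; viability by MTT. Compounds dissolved in DMSO at 100 mM stock, then diluted in medium. CC50 by linear regression.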

[7] = test system: Human poliovirus 1 strain Sabin; assay: Antiviral activity against Poliovirus 1 strain Sabin ATCC VR-1562 infected in Vero 76 cells after 2 days by plaque reduction assays; format: functional, organism-based; conditions: Enterovirus C, ATCC VR-1562, Vero 76, 48 h
[8] = Cytotoxicity against mock-infected bovine MDBK cells assessed as reduction in proliferation after 72 hrs by MTT method; format: cell-based, Bos taurus; conditions: cattle; in short: as §2
[9] = test system: Human alphaherpesvirus 1; assay: Antiviral activity against Human herpesvirus 1 strain KOS ATCC VR- 1493 infected in Vero 76 cells after 3 days by plaque reduction assays; format: functional, organism-based; conditions: Human alphaherpesvirus 1, KOS ATCC VR1493, Vero 76, 72 h
[10] = test system: Vesicular stomatitis Indiana virus; assay: Antiviral activity against Vesicular stomatitis Indiana virus ATCC VR 158 infected in Vero 76 cells after 2 days by plaque reduction assays; format: functional, organism-based; conditions: ATCC VR 158, Vero 76, 48 h
[11] = Antiviral activity against Vaccinia virus Lister ATCC VR-1549 infected in Vero 76 cells after 3 days by plaque reduction assays; format: functional, cell-based; conditions: ATCC VR-1549, Vero 76, 72 h
[12] = Antiviral activity against Bovine viral diarrhea virus 1-NADL ATCC VR-534 infected in MDBK cells assessed as protection from virus-induced cytopathogenicity after 3 to 4 days by MTT method; format: functional, cell-based; conditions: Bovine viral diarrhea virus isolates and strains, ATCC VR-534, MDBK; in short: as §1
[13] = test system: Coxsackievirus B5; assay: Antiviral activity against Coxsackievirus B5 Faulkner (ATCC VR-185) infected in Vero 76 cells after 3 days by plaque reduction assays; format: functional, organism-based; conditions: Enterovirus B, Vero 76, 72 h
[14] = Cytotoxicity against mock-infected African green monkey Vero 76 cells assessed as reduction in proliferation after 48 to 96 hrs by MTT method; format: cell-based; conditions: chlorocebus sabaeus, Vero 76 cells (mock-infected)
In short: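 Vero-76 cells seeded at 4 × 10⁵ cells/mL in D-MEM with L-glutamine, kanamycin and 10% FBS. Incubated at 37 °C, 5% CO₂, with or without serial dilutions of compound; viability read by MTT after 48–96 h. Run in parallel with antiviral assays. CC50 obtained by linear regression of % of untreated control.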

Row | Structure (SMILES) | EC50 [1] [µM] | EC50 [2] [µM] | EC50 [3] [µM] | CC50 at 72 h [4] [µM] | EC50 [5] [µM] | CC50 at 96 h [6] [µM] | EC50 [7] [µM] | CC50 at 72 h [8] [µM] | EC50 [9] [µM] | EC50 [10] [µM] | EC50 [11] [µM] | EC50 [12] [µM] | EC50 [13] [µM] | CC50 [14] [µM]
1 | Nc1c(/N=C/c2ccc(C(F)(F)F)c([N+](=O)[O-])c2)cc2cccnc2c1Cl | > 100 | > 90 | > 75 | > 100 | > 100 | 20 | 22 | > 100 | > 100 | > 90 | > 90 | 11 | 16 | 90
2 | Nc1nc2c(ncn2COCCO)c(=O)[nH]1 [ACYCLOVIR] | – | – | – | – | – | – | – | – | – | – | – | – | – | > 100
3 | C#C[C@@]1(O)[C@H](O)[C@@H](CO)O[C@H]1n1ccc(N)nc1=O [2'-ETHYNYL-D-CYTIDINE] | – | – | – | – | – | – | 23 | – | – | – | – | – | – | > 100
4 | CC(=O)c1ccc(-c2nc3ccncc3[nH]2)cc1 | > 100 | > 100 | > 100 | > 100 | > 100 | > 100 | > 100 | > 100 | > 100 | > 100 | > 100 | 7 | > 100 | > 100
5 | N#Cc1ccc(-c2nc3cccnc3[nH]2)cc1 | > 100 | > 100 | > 100 | > 100 | > 100 | > 100 | > 100 | > 100 | > 100 | > 100 | > 100 | > 100 | > 100 | > 100
6 | c1cnc2[nH]c(-c3ccoc3)nc2c1 | > 100 | > 100 | > 100 | > 100 | > 100 | > 100 | > 100 | > 100 | > 100 | > 100 | > 100 | > 100 | > 100 | > 100
7 | C[C@@]1(O)[C@H](O)[C@@H](CO)O[C@H]1n1cnc2c(=O)[nH]c(N)nc21 [2'-B-METHYL-GUANOSINE] | – | – | – | > 100 | – | – | – | > 100 | – | – | – | 1.1 | – | –
8 | N#Cc1ccc(/C=N/c2cc3c(=O)cc[nH]c3c(Cl)c2N)cc1 | > 100 | > 100 | > 87 | > 100 | > 100 | > 100 | > 100 | > 100 | > 100 | > 100 | > 100 | 28 | > 100 | > 100
9 | c1cnc2[nH]c(C3CCCCC3)nc2c1 | > 100 | > 100 | > 100 | > 100 | > 100 | > 100 | > 100 | > 100 | > 100 | > 100 | > 100 | > 100 | 86 | > 100
10 | Brc1cnc2[nH]c(-c3ccoc3)nc2c1 | 20 | > 40 | > 100 | > 100 | > 100 | 20 | > 40 | 40 | > 40 | > 40 | > 40 | 40 | > 40 | 40
11 | Brc1cnc2[nH]c(C3CCCCC3)nc2c1 | > 100 | > 100 | > 100 | > 100 | > 100 | > 100 | > 100 | > 100 | > 100 | > 100 | 16 | > 100 | 20 | > 100
12 | C[C@@]1(O)[C@H](O)[C@@H](CO)O[C@H]1n1ccc(N)nc1=O | – | – | > 100 | – | 16 | – | – | – | – | – | – | – | – | –
13 | N#Cc1ccc(-c2nc3ccncc3[nH]2)cc1 | > 100 | > 100 | > 100 | > 100 | > 100 | > 100 | > 100 | > 100 | > 100 | > 100 | 56 | 9 | > 100 | > 100
14 | O=c1cnn([C@@H]2O[C@H](CO)[C@@H](O)[C@H]2O)c(=O)[nH]1 [6-AZAURIDINE] | – | 1.2 | – | – | – | – | – | – | – | – | – | – | – | ≥ 12.5
15 | O=[N+]([O-])c1ccc(-c2nc3cc4cccnc4c(Cl)c3[nH]2)cc1 | > 100 | > 100 | > 100 | > 100 | > 100 | > 100 | > 100 | > 100 | > 44 | > 100 | > 100 | 1.2 | > 100 | > 100
16 | Nc1ccn(C[C@@H](CO)OCP(=O)(O)O)c(=O)n1 [CIDOFOVIR] | – | – | – | – | – | – | – | – | – | – | 19 | – | – | > 100
